SUMO1 PPI mod: modulators of human SUMO1-mediated protein-protein interactions; P63165; SUMO1 binding to a labelled peptide, TR-FRET, 1 h; inhibition, % at 20 µM; 360,000 tested, 0.33% active; in the data active = inhibition above about 37%
Scp-1 inhibitor: blocks human Scp-1 phosphatase activity | Q9GZU7 | Recombinant Scp1, phosphopeptide, malachite green phosphate absorbance | inhibition, % at 20 µM | 340,000 tested, 0.88% active;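 active = inhibition above about 50% at 20 µM, limit read from the data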
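Test system: SCP-1 phosphatase catalytic domain, residues 76-261 | Compound dosing: One concentration, 20 µM, with 1.0% DMSO | Schedule: 45 min room-temperature reaction, 5 min colour, 30 min stabiliser | Detection: Absorbance at 630 nm | Read-out basis: % inhibition of SCP-1 phosphate liberation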
LMPTP block: blocks human LMPTP phosphatase; P24666; recombinant LMPTP-A, OMFP fluorogenic substrate, fluorescence intensity; 360,000 tested, 0.22% active; inhibition, % at 20 µM;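 active = compounds that cut the enzyme signal by at least half of the control window in the single-dose screen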
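Assay system: LMPTP-A enzyme. Input: 0.625 nM LMPTP-A final. Probe or stimulus: 400 µM OMFP. Compound dosing: single 20 µM dose. Schedule: 50 min dark incubation at room temperature. Detection: fluorescence intensity of OMFP turnover product. Read-out: percent inhibition versus substrate-only and uninhibited controls. Benchmarks: no-enzyme low control, uninhibited high control.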
DNMT1 block: DNMT1 (human) enzyme inhibition; P26358; DNMT1 molecular beacon, Hinp1I cleavage, fluorescence; inhibition (reported as % activation of signal), % at 10 µM; 360,000 tested, 0.83% active; AID 588458; in the data active = inhibition above about 50%
STEP block: blocks human striatal-enriched tyrosine phosphatase | P54829 | recombinant STEP, OMFP fluorogenic substrate, fluorescence | inhibition, % at 20 µM | 360,000 tested, 0.25% active | AID 588621;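 active = inhibition at 20 µM, scaled per plate between control wells, above about 37%, limit read from the data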
Target sequence (P54829 whole entry, looked up): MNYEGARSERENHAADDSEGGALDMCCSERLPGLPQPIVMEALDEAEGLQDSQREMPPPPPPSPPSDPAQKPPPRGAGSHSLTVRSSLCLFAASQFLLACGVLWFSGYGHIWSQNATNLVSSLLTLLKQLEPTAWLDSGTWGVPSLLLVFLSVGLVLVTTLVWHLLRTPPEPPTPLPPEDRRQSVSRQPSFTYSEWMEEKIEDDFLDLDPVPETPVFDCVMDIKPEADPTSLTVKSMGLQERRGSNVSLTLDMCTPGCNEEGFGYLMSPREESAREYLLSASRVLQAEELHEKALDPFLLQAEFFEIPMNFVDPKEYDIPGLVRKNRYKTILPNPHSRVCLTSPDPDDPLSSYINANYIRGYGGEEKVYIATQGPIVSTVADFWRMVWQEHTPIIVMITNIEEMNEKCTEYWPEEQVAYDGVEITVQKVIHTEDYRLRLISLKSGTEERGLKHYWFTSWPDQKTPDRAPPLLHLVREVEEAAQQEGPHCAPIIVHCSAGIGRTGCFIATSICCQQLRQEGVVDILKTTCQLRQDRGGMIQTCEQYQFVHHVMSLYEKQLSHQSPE
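Measure: Control-normalized % inhibition with plate pattern correction | Test system: STEP phosphatase, cell-free reaction | Medium: pH 6.0 Bis-Tris with DTT and Tween 20 | Technique: Fluorescence, 480/540 nm | Times: Reaction 20 min, ambient temperature | Doses: Single compound dose of 20 µM, 1% DMSO final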
NadD inh: NadD (S. aureus) enzyme inhibition; inhibition, % at 20 µM; purified NadD enzyme, colorimetric absorbance read-out; 360,000 tested, 0.78% active; in the data active = inhibition above about 26%
Scp1 confirm: confirmation of human Scp-1 phosphatase inhibitors; shares compounds with Scp-1 inhibitor; recombinant SCP-1 catalytic domain, phosphate release, malachite green absorbance; inhibition, % at 20 µM; 2,500 tested, 61% active; AID 540281
Scp-1 MG ctr: counter-screen for Scp-1 inhibitors: colorimetric interference; shares compounds with Scp-1 inhibitor; Colorimetric interference counterscreen, malachite green absorbance 630 nm; apparent inhibition (interference), % at 20 µM; 2,500 tested, under 10 active;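 note: compounds added after enzyme reaction finished so only phosphate colour detection is probed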
Scp-1 Tm shift: binds human Scp-1, shifting its melting temperature. thermal shift relative to vanadate control, % at 40 µM. AID 540329. Recombinant SCP1, Sypro Orange thermal shift Tm. 1,500 tested, 25% active. shares compounds with Scp-1 inhibitor;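 active = substances whose mean melting-temperature shift, as a percentage of the reference inhibitor's shift, reaches about 5.3%, limit read from the data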
Each line names hits and unclear results; the compound was inactive in the other large screens (follow-up assays come after a bar, where shown). An excerpt weighted towards active compounds, which were near 2.4% of everything screened.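 Rule for the calls, unless noted: active = inhibition of at least 30% at 20 µM; inactive = the rest.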

Cc1ccc(Cl)cc1NC(=O)Nc1c(C)n(C)n(-c2ccccc2)c1=O	Scp-1 inhibitor 76 | Scp1 confirm inactive | Scp-1 MG ctr inactive
Cn1cc(/C=N/NC(=O)c2cc3cc(Br)ccc3o2)c2ccccc21	Scp-1 inhibitor 61.9 | Scp1 confirm inactive | Scp-1 MG ctr inactive
CCOC(=O)N1CCC(NC(=O)c2cccc3c2C(=O)N(c2ccc(OC)cc2)C3)CC1	Scp-1 inhibitor 51.7 | Scp1 confirm 49.2 | Scp-1 MG ctr inactive | Scp-1 Tm shift inactive
COc1ccccc1C(=O)Nc1c2c(nn1-c1ccc(Cl)cc1)CS(=O)(=O)C2	Scp-1 inhibitor 50 | Scp1 confirm inactive | Scp-1 MG ctr inactive
O=C(N/N=C/c1ccsc1)c1cc2ccccc2o1	none
COC(=O)CCC(=O)Nc1c(C)n(C)n(-c2ccccc2)c1=O	none
CC(NCCCSc1ccccc1)C(O)c1ccc(O)cc1 (stereo not given)	none (no result: Scp-1 inhibitor)
Cc1ccc2oc(-c3ccc(NC(=O)c4ccncc4)cc3O)nc2c1	none
C=CCSc1ncc(C(=O)OCC)c(N)n1	none
CS/C(Nc1cc(Cl)ccc1Cl)=C(/C#N)C(=O)c1ccco1	none
Cc1cccc(-n2nc3c(c2NC(=O)c2ccco2)CS(=O)(=O)C3)c1C	none
Cc1ccc(C(=O)OCc2cc(=O)n3ccsc3n2)s1	none
Cc1cc(=O)c(C(=O)Nc2cccc(N3CCCC3=O)c2)nn1-c1ccccc1Cl	none
O=C(COc1ccc(-n2cnnn2)cc1)Nc1cccc(Cl)c1Cl	Scp-1 inhibitor 69 | Scp1 confirm 68 | Scp-1 MG ctr inactive | Scp-1 Tm shift inactive
CN1CCN(c2nnc(-c3ccc(F)cc3)c3ccccc23)CC1	none
Fc1cc(F)c(NC(=S)N2CCOCC2)c(F)c1	Scp-1 inhibitor 95 | Scp1 confirm inactive | Scp-1 MG ctr inactive
CCOc1cccc(C(=O)NC2=NCCS2)c1	none
C=CC[C@@H](CC(=O)OC(C)(C)C)C(=O)OC[C@H]1CCCN1C(=O)[C@@H](CC=C)CC(=O)N(CCO)Cc1ccccc1	none
CC1(C)CC(CCC(=O)NC(=S)Nc2ccccc2Cl)C(=O)O1 (stereo not given)	none | Scp1 confirm inactive | Scp-1 MG ctr inactive
N#Cc1cc2cc3c(cc2nc1N1CCCCC1)OCCO3	none
C[C@H](CO)N1C[C@H](C)[C@@H](CN(C)C(=O)Nc2ccc(C(F)(F)F)cc2)Oc2c(NC(=O)c3ccncc3)cccc2C1=O	Scp-1 inhibitor 88 | Scp1 confirm inactive | Scp-1 MG ctr inactive
CC(=O)Nc1ccc2c(c1)C(C)(C)C(C)N2C (stereo not given)	Scp-1 inhibitor 82.0 (no result: SUMO1 PPI mod, LMPTP block, DNMT1 block, STEP block, NadD inh) | Scp1 confirm inactive | Scp-1 MG ctr inactive
Cc1ccc(C)c(NC(=O)CSc2sc3c(O)cc(=O)[nH]c3c2C#N)c1	Scp-1 inhibitor 60 | Scp1 confirm 67 | Scp-1 MG ctr inactive | Scp-1 Tm shift 11
Cc1cc(/C=C2/SC(=S)N(c3ccc([N+](=O)[O-])cc3)C2=O)c(C)n1-c1cccnc1	none
COc1ccccc1CNC(=O)c1cnccn1	Scp-1 inhibitor 55.9 | Scp1 confirm 56.9 | Scp-1 MG ctr inactive | Scp-1 Tm shift inactive
CCc1cccc(C)c1NC(=O)CCCN1C(=O)CN(C)C1=O	none | Scp1 confirm inactive | Scp-1 MG ctr inactive
COc1ccc(S(=O)(=O)CCC(=O)Nc2c(C)n(C)n(-c3ccccc3)c2=O)cc1	Scp-1 inhibitor 55 | Scp1 confirm inactive | Scp-1 MG ctr inactive
